PostGolgi ctrl: growth inhibition of yeast control strain, primary screen, counter-screen for post-Golgi transport modulator project | efflux-deficient yeast background strain, growth absorbance A615, 16 h | inhibition, % at 10 µM | 98,000 tested, 5% active
PLAP activator: PLAP enzyme activators, biochemical, luminescence, HTS; Alkaline phosphatase, placental type (Homo sapiens), P05187; purified PLAP enzyme, luminescent substrate read-out; active compounds read high; activation fold at 20 µM; 96,000 tested, 1.2% active; AID 696, 2007; in the data active means activation fold above about 2
HePTP inhibitor: inhibitors of human HePTP phosphatase, primary screen, biochemical, absorbance, leukemia target; recombinant HePTP phosphatase activity, OD absorbance; 110,000 tested, 0.64% active; Tyrosine-protein phosphatase non-receptor type 7 (Homo sapiens), P35236; inhibition, % at 20 µM; in the data active means inhibition above about 50%;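 further: plate controls were vehicle for no effect and reference inhibitor for full effect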
Target sequence (P35236 whole entry, looked up): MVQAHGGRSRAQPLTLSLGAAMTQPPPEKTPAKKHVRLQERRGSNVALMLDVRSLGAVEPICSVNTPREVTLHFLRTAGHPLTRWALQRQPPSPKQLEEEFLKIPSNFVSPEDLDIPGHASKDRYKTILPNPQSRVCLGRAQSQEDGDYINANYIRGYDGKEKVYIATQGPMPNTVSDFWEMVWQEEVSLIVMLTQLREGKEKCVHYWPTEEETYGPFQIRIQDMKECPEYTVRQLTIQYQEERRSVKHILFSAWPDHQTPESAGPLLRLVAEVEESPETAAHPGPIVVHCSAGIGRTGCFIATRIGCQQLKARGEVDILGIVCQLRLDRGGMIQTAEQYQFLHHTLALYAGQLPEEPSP
PostGolgi yeast: phenotypic screen on post-Golgi transport, primary screen. post-Golgi transport phenotypic cell assay. inhibition, % at 10 µM. 98,000 tested, 0.9% active. AID 739, 2007;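 further: yeast cells grown in 1536-well plates; yeast grown about 18 h at 30C before absorbance read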
Ecoli tolC: growth inhibitors of E. coli tolC mutant, primary screen, strain BW25113 ΔtolC::kan, 384-well; 65,000 tested, 2.2% active; AID 573, 2007; growth inhibition, % at 10 µM (by protocol); OD615;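 active means growth inhibition at or above a cutoff equal to the mean over every tested compound plus 3 SD, cut at about 60% in these data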;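 further: growth measured after 20 h incubation at 37 °C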
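System: E. coli ΔtolC::kan strain BW25113; Buffer or medium: LB broth supplemented with 50 µg/mL kanamycin; Compound: 10 µM final, single dose; Incubation: bacterial growth with compound for 20 h at 37 °C; Signal: A615 absorbance measurement; Evaluation: growth inhibition in percent.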
Ecoli WT expand: growth inhibitors of wild-type E. coli, primary screen, strain BW25113, expanded library, OD600; OD600 absorbance; growth inhibition, % at 100 µM; 98,000 tested, 0.15% active;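 active means growth inhibition above about 50% at one test dose, limit read from the data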;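 further: growth measured after 20 h incubation at 37 °C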
* hit, by the source's call; x = not tested or not shown. Only some compounds are listed: those with a hit (about 5.4% of all), similar ones and a draw of the others. Unless noted, no stated cut-off is given here; in the data, active means inhibition above about 30%; inactive means the rest.

SMILES	PostGolgi ctrl	PLAP activator	HePTP inhibitor	PostGolgi yeast	Ecoli tolC	Ecoli WT expand
CC1CCCN(C(=O)c2ccc3c(=O)n(Cc4ccc5c(c4)OCO5)c(=S)[nH]c3c2)C1 (stereo not given)	47*	1.4	x	-1	x	-4
O=C(CSc1nnc2c3ccccc3c3ccccc3c2n1)Nc1ccccc1	45*	0.9	x	-9	x	-3
O=C(N/N=C/c1ccc2c(c1)OCO2)c1ccc(CO)nc1	x	x	-7	x	x	x
CC1CC(C)CN(CC(C)(C)NS(=O)(=O)c2ccc(Cl)cc2)C1 (stereo not given)	23	x	x	60*	x	-1
O=S(=O)(O)c1ccc(NS(=O)(=O)c2cccc3cccnc23)cc1	x	x	5	x	x	x
CCOc1ccc(/C=N/N2CCN(Cc3ccccc3Cl)CC2)cc1OC	x	x	7	x	x	x
Cc1onc(-c2c(F)cccc2Cl)c1C(=O)Nc1sc2c(c1C(N)=O)CCC2	33*	0.9	x	-13	x	-18
Cc1cccc(C2Nc3ccccc3C(=O)N2c2ccccc2)n1 (stereo not given)	7	1.1	4	30*	-3	2
Cc1nn(-c2ccc(C(=O)O)cc2)c(N)c1-c1ccccc1	9	0.9	5	4	-14	-17
CC1=NN(C(=O)c2ccc(Cn3nc(C)cc3C)o2)C(O)(C(F)(F)F)C1 (stereo not given)	-2	2.2*	x	7	x	6
O=C(NC(=S)Nc1cccc(Cl)c1N1CCCCC1)c1cccs1	52*	1	x	6	x	-13
N/C(Cc1ccc(Cl)cc1Cl)=N\OC(=O)COc1ccccc1	x	x	6	x	x	x
CCN1C(=S)SC(=O)C1=C1C=C(C)N(Cc2ccco2)C(C)=C1	38*	1	6	-9	22	-5
Cc1nn(-c2ccccc2)c(C)c1C(=O)Nc1nnc(-c2ccco2)o1	-4	1.5	12	2	65*	3
Cc1c(NC(=O)Nc2cccc(Cl)c2)c(=O)n(-c2ccccc2)n1C	37*	0.9	7	-9	6	-2
Fc1cccc2sc(Nc3nnc(-c4ccco4)o3)nc12	24	1.5	-3	5	99*	-6
COc1ccccc1OCc1nc2ccccc2[nH]1	-6	1	7	-3	7	20
Clc1ccc(Cn2ncc3c(NCc4ccco4)ncnc32)c(Cl)c1	39*	1.1	-5	6	68*	2
CC(=O)Nc1ccc(S(=O)(=O)N2CCCCC2c2cccnc2)cc1 (stereo not given)	35*	0.7	-2	1	6	5
CCn1c(-c2cc3c(C(F)(F)F)nn(C)c3s2)n[nH]c1=S	41*	0.9	x	4	x	-5
CCc1ccc(/C=N/N2CCN(Cc3cccc4ccccc34)CC2)cc1	x	x	0	x	x	x
Cc1cc(NC(c2cccnc2)c2ccc3cccnc3c2O)no1 (stereo not given)	-5	2.4*	9	-3	-4	21
Cn1c(C(=O)N2CCN(c3cccc(C(F)(F)F)c3)CC2)cc2sccc21	48*	1.1	-7	4	71*	-29
Cc1cc(S(=O)(=O)Nc2cccnc2)c(C)s1	0	1.1	8	3	-11	0
O=[N+]([O-])c1cccc(/C=N/Nc2cc(N3CCCC3)nc(N3CCCC3)n2)c1	x	x	-12	x	x	x
SMILES	PostGolgi ctrl	PLAP activator	HePTP inhibitor	PostGolgi yeast	Ecoli tolC	Ecoli WT expand
O=C(OCC1CCS(=O)(=O)C1)c1ccccc1 (stereo not given)	x	x	-8	x	x	x
O=C(/C=C/c1ccccc1)NC(=S)Nc1ccc2oc(-c3cccnc3)nc2c1	x	x	4	x	x	x
Nc1nc(-c2ccc(Br)s2)c(Br)s1	51*	1	2	-1	20	0
Cc1ccc(N2CC(C(=O)N/N=C/c3cccc(Br)c3)CC2=O)cc1 (stereo not given)	x	x	8	x	x	x
O=[N+]([O-])c1ccccc1/C=N/n1cnnc1	x	x	2	x	x	x
Clc1ccccc1-c1noc(COc2ccc(Br)cc2)n1	x	x	3	x	x	x
Cc1c(C(=O)Nc2ccc3nn(-c4ccccc4)nc3c2)cccc1[N+](=O)[O-]	x	x	-8	x	x	x
COc1ccc(-c2ccc(CO)o2)cc1	x	x	-12	x	x	x
COc1ccccc1/C=N/NC(=O)CSc1nc2ccccc2n1Cc1ccccc1	x	x	-7	x	x	x
CC(C)Oc1ccc(C(=O)Nc2nc(-c3ccc(F)cc3F)cs2)cc1	x	x	4	x	x	x
CC1(C)OC(=O)C(=Cc2ccc(I)o2)C(=O)O1	x	x	102*	x	x	x
O=C1CCCc2ccccc2N1Cc1ccc(Cl)cc1Cl	31*	1.4	x	7	x	6
COc1ccc(Cl)cc1NC(=O)C1=C(C)NC(=O)NC1c1ccccc1Br (stereo not given)	x	x	0	x	x	x
CC(c1nnc(SCC(=O)N2CC(=O)Nc3ccccc32)n1Cc1ccccc1)N(C)C (stereo not given)	13	2*	x	-2	x	7
O=[N+]([O-])c1ccc(NCCCNS(=O)(=O)c2ccc(Cl)cc2)c(Cl)c1	72*	0.7	-7	36*	x	-3
N#C/C(=C/c1ccc(Sc2ccccc2)o1)c1nc2ccccc2[nH]1	x	x	5	x	x	x
O=C(Oc1cc(-c2ccccc2)c2oc(=O)sc2c1)c1ccccc1	x	x	-9	x	x	x
O=c1c2c3c(sc2nc(SCc2ccc([N+](=O)[O-])cc2)n1-c1ccccc1)CCCC3	x	x	3	x	x	x
Cc1ccc(S(=O)(=O)Nc2ccccc2C(=O)Nc2ccccc2)cc1	x	x	-9	x	x	x
COc1ccc(-n2c(SCC(=O)Nc3ccc4c(c3)OCO4)nc3ccccc3c2=O)cc1	54*	1.6	6	-3	17	-14
c1ccc(-c2nc(CSc3nnc(-c4cccs4)o3)cs2)cc1	16	x	5	3	63*	-28
CCOc1cc(C(c2c(C)[nH][nH]c2=O)c2c(C)[nH][nH]c2=O)ccc1OS(=O)(=O)c1ccccc1	6	2.6*	x	3	x	-8
COc1ccc(CN(C(=O)CNC(=O)c2ccco2)C(C(=O)NC2CCCC2)c2ccco2)cc1 (stereo not given)	39*	0.9	-2	-9	-3	1
O=C1NC(=S)N(c2ccc(Cl)cc2)C(=O)/C1=C\c1ccc(-c2cccc(C(=O)O)c2)o1	x	x	78*	x	x	x
c1ccc(Cn2nnnc2C(c2cccnc2)N2CCN(c3ccccc3)CC2)cc1 (stereo not given)	90*	1.4	0	92*	13	5
Cc1cccc(C(=O)Oc2ccc3c(C)cc(=O)oc3c2)c1	x	x	-4	x	x	x
NS(=O)(=O)c1cccc(NC(=O)c2cccnc2)c1	x	x	2	x	x	x
C/C(=N\Nc1ccc([N+](=O)[O-])cc1)c1cccc(N)c1	5	0.5	x	31*	x	13
COc1ccc(S(=O)(=O)Cc2ccc(C(=O)N3CCN(c4ncccn4)CC3)o2)cc1	x	x	8	x	-7	x
CC(C)C(c1nnnn1CCc1ccccc1)N1CCOCC1 (stereo not given)	-4	1	4	11	-10	8
